In ChEMBL document CHEMBL1142637, “New caryophyllene derivatives from Betula litwinowii” (2000):
Values after ≈ are worked out from the molar mass of the structure shown.

Columns and labels:
Assay type in all cases: functional
Staphylococcus aureus = test: Antibacterial activity against Staphylococcus aureus after 24 hrs
Method in brief: (§1)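 Broth microdilution MIC. Compound stock in DMSO, serially diluted 1000 to 0.97 μg/mL in sterile distilled water. Bacteria were freshly grown in double-strength Mueller-Hinton broth and adjusted to 108 CFU/mL. Equal volumes of dilution and suspension were mixed. Sterile water well served as growth control, and dilutions without organism as negative control. After 37 °C for 24 h, MIC was read as the first well without turbidity.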

Nakaseomyces glabratus = test: Antifungal activity against Candida glabrata after 24 hrs
Method in brief: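 Broth microdilution: pure compound stock in DMSO, serially diluted from 1000 to 0.97 μg/mL in sterile distilled water. Each dilution was mixed with an equal volume of standardized C. glabrata suspension in yeast medium. Sterile water served as growth control, and dilutions without organism as negative control. After 24 h at 37 °C, MIC was read as the first well without turbidity.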

Drechslera = test: Antifungal activity against Drechslera sorokinianse at 200 ug/mL after 7 to 10 days by agar tube dilution technique relative to ketoconazole
Method in brief: (§2)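 Agar tube dilution against plant pathogenic fungi. Compound in DMSO was mixed into molten SDA to a final 200 μg/mL and solidified as slants at room temperature. Slants were inoculated with 4×4 mm plugs cut from 1-week cultures and incubated 7–10 days at 29 °C. Linear growth (mm) was measured, and % inhibition was calculated against a DMSO-only medium control. Ketoconazole served as the reference drug.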

Micrococcus luteus = test: Antibacterial activity against Micrococcus luteus after 24 hrs; method in brief: as §1
Akanthomyces muscarius = test: Antifungal activity against Cephalosporium ophidicola at 200 ug/mL after 7 to 10 days by agar tube dilution technique; method in brief: as §2
Pseudomonas aeruginosa = test: Antibacterial activity against Pseudomonas aeruginosa after 24 hrs; method in brief: as §1
Escherichia coli = test: Antibacterial activity against Escherichia coli after 24 hrs; method in brief: as §1
Ceratobasidium cereale = test: Antifungal activity against Rhizoctonia cerealis at 200 ug/mL after 7 to 10 days by agar tube dilution technique; method in brief: as §2
Bacillus cereus = test: Antibacterial activity against Bacillus cereus after 24 hrs; method in brief: as §1
Fusarium solani = test: Antifungal activity against Fusarium solani at 200 ug/mL after 7 to 10 days by agar tube dilution technique relative to ketoconazole; method in brief: as §2

Structure (SMILES)	MIC (Staphylococcus aureus)	MIC (Nakaseomyces glabratus)	inhibition at 200 µg/mL (Drechslera)	MIC (Micrococcus luteus)	inhibition at 200 µg/mL (Akanthomyces muscarius)	MIC (Pseudomonas aeruginosa)	MIC (Escherichia coli)	inhibition at 200 µg/mL (Ceratobasidium cereale)	MIC (Bacillus cereus)	inhibition at 200 µg/mL (Fusarium solani)
C=C1CCC[C@H](CO)CC[C@@H]2[C@@H]1CC2(C)C	250 µg/mL (≈ 1120 µM)	125 µg/mL (≈ 562 µM)	75%	250 µg/mL (≈ 1120 µM)	100%	250 µg/mL (≈ 1120 µM)	250 µg/mL (≈ 1120 µM)	100%	125 µg/mL (≈ 562 µM)	59%
O=C(N[C@H](CO)[C@H](O)c1ccc([N+](=O)[O-])cc1)C(Cl)Cl [CHLORAMPHENICOL]	7.81 µg/mL (≈ 24.2 µM)	–	–	125 µg/mL (≈ 387 µM)	–	62.5 µg/mL (≈ 193 µM)	250 µg/mL (≈ 774 µM)	–	125 µg/mL (≈ 387 µM)	–
CC(=O)N1CCN(c2ccc(OCC3COC(Cn4ccnc4)(c4ccc(Cl)cc4Cl)O3)cc2)CC1 (stereo unspecified) [KETOCONAZOLE]	–	62.5 µg/mL (≈ 118 µM)	–	–	–	–	–	–	–	–
